ChEMBL document CHEMBL3046654, “Penoxsulam--structure-activity relationships of triazolopyrimidine sulfonamides” (Bioorg Med Chem, 2009)

Columns and labels:
[1] = test system: Alopecurus; assay: Post-emergence herbicidal activity against Alopecurus spp. compound treated as foliar application measured after 2 weeks; type: functional
How it was run: (§1)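 Greenhouse post-emergence foliar screen in 64 cm² pots. Seed treatments were used on some species to aid germination. Plants were grown 7–21 days at 23–29 °C day/22–28 °C night under a 15 h photoperiod. Sprayed at 2–12 cm height and the 1–4 true leaf stage.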

[2] = test system: Chenopodium album; assay: Post-emergence herbicidal activity against Chenopodium album compound treated as foliar application measured after 2 weeks; type: functional; how it was run: as §1
[3] = test system: Echinochloa crus-galli; assay: Post-emergence herbicidal activity against 2-3-leaf stage Echinochloa crus-galli (barnyard grass) under field condition by foliar application method; type: functional
[4] = test system: Setaria faberi; assay: Post-emergence herbicidal activity against Setaria faberi (Giant Foxtail) compound treated as foliar application measured after 2 weeks; type: functional; how it was run: as §1
[5] = test system: Avena fatua; assay: Post-emergence herbicidal activity against Avena fatua compound treated as foliar application measured after 2 weeks; type: functional; how it was run: as §1
[6] = test system: Pontederia vaginalis; assay: Post-emergence herbicidal activity against three-leaf stage Monochoria vaginalis under green-house condition by water injection treatment method; type: functional
How it was run: (§2)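 Greenhouse paddy test. Seed was sown on saturated Metro Mix, covered with about 0.5 cm mix and held 48 h dark at 30 °C, 95% RH; about 15 d from seed soaking to treatment. Treatment solution was injected into the water. Rates were set per pot surface area, with serial rates made by halving the volume delivered. Held at 16 h day length, 29 °C.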

[7] = test system: Echinochloa crus-galli; assay: Post-emergence herbicidal activity against three-leaf stage Echinochloa crus-galli (barnyard grass) under field condition by water injection treatment method; type: functional
How it was run: (§3)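 Field trials: water-injected treatment applied to transplanted japonica rice and to weeds at the three-leaf stage, under rice-growing conditions in several countries.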

[8] = test system: Schoenoplectiella juncoides; assay: Post-emergence herbicidal activity against two to three-leaf stage Schoenoplectiella juncoides under field condition by foliar application method; type: functional
[9] = test system: Echinochloa crus-galli; assay: Post-emergence herbicidal activity against Echinochloa crus-galli (barnyard grass) compound treated as foliar application measured after 2 weeks; type: functional; how it was run: as §1
[10] = test system: Helianthus; assay: Post-emergence herbicidal activity against Helianthus spp. compound treated as foliar application measured after 2 weeks; type: functional; how it was run: as §1
[11] = test system: Ipomoea; assay: Post-emergence herbicidal activity against Ipomoea spp. compound treated as foliar application measured after 2 weeks; type: functional; how it was run: as §1
[12] = test system: Oryza sativa; assay: Phytotoxicity against Oryza sativa (rice); type: organism-based; conditions: in vivo
[13] = test system: Cyperus difformis; assay: Post-emergence herbicidal activity against three-leaf stage Cyperus difformis under green-house condition by water injection treatment method; type: functional; how it was run: as §2
[14] = test system: Datura stramonium; assay: Post-emergence herbicidal activity against Datura stramonium compound treated as foliar application measured after 2 weeks; type: functional; how it was run: as §1
[15] = test system: Sorghum halepense; assay: Post-emergence herbicidal activity against Sorghum halepense (Johnson grass) compound treated as foliar application measured after 2 weeks; type: functional; how it was run: as §1
[16] = test system: Schoenoplectiella juncoides; assay: Post-emergence herbicidal activity against three-leaf stage Schoenoplectiella juncoides under green-house condition by water injection treatment method; type: functional; how it was run: as §2
[17] = test system: Abutilon theophrasti; assay: Post-emergence herbicidal activity against Abutilon theophrasti (velvetleaf) compound treated as foliar application measured after 2 weeks; type: functional; how it was run: as §1
[18] = test system: Sesbania herbacea; assay: Post-emergence herbicidal activity against three to four-leaf stage Sesbania herbacea under field condition by foliar application method; type: functional
[19] = test system: Echinochloa crus-galli; assay: Post-emergence herbicidal activity against 3-4-leaf stage Echinochloa crus-galli (barnyard grass) under field condition by foliar application method; type: functional
[20] = test system: Oryza sativa; assay: Phytotoxicity against two to three-leaf stage indica Oryza sativa (rice) under field condition by foliar application method; type: organism-based; conditions: in vivo
[21] = test system: Amaranthus retroflexus; assay: Post-emergence herbicidal activity against Amaranthus retroflexus compound treated as foliar application measured after 2 weeks; type: functional; how it was run: as §1
[22] = test system: Xanthium strumarium; assay: Post-emergence herbicidal activity against Xanthium strumarium (cocklebur) compound treated as foliar application measured after 2 weeks; type: functional; how it was run: as §1
[23] = test system: Oryza sativa; assay: Phytotoxicity against three-leaf stage Oryza sativa (rice) under field condition by water injection treatment method; type: organism-based; how it was run: as §3
[24] = test system: Ipomoea hederacea; assay: Post-emergence herbicidal activity against Ipomoea hederacea (ivy-leaved morning glory) compound treated as foliar application measured after 2 weeks; type: functional; how it was run: as §1
[25] = test system: Digitaria sanguinalis; assay: Post-emergence herbicidal activity against Digitaria sanguinalis (hairy crabgrass) compound treated as foliar application measured after 2 weeks; type: functional; how it was run: as §1
[26] = test system: Stellaria media; assay: Post-emergence herbicidal activity against Stellaria media compound treated as foliar application measured after 2 weeks; type: functional; how it was run: as §1
[27] = test system: Oryza sativa; assay: Phytotoxicity against three to four-leaf stage japonica Oryza sativa (rice) under field condition by foliar application method; type: organism-based; conditions: in vivo
[28] = test system: Oryza sativa; assay: Phytotoxicity against three-leaf stage Oryza sativa (rice) under green-house condition by water injection treatment method; type: organism-based; how it was run: as §2
[29] = test system: Schoenoplectiella juncoides; assay: Post-emergence herbicidal activity against three-leaf stage Schoenoplectiella juncoides under field condition by water injection treatment method; type: functional; how it was run: as §3
[30] = test system: Echinochloa crus-galli; assay: Post-emergence herbicidal activity against three-leaf stage Echinochloa crus-galli (barnyard grass) under green-house condition by water injection treatment method; type: functional; how it was run: as §2
[31] = test system: Pontederia vaginalis; assay: Post-emergence herbicidal activity against three-leaf stage Monochoria vaginalis under field condition by water injection treatment method; type: functional; how it was run: as §3
[32] = test system: Veronica hederifolia; assay: Post-emergence herbicidal activity against Veronica hederifolia compound treated as foliar application measured after 2 weeks; type: functional; how it was run: as §1
[33] = test system: Fallopia convolvulus; assay: Post-emergence herbicidal activity against Fallopia convolvulus compound treated as foliar application measured after 2 weeks; type: functional; how it was run: as §1

`COc1cnc(OC)n2nc(NS(=O)(=O)c3c(OCCF)cccc3C(F)(F)F)nc12` was tested, and the GR80 [1] was 66 ppm, the GR80 [2] was 6 ppm and the GR80 [3] was 5 gAi/ha. It also gave a GR80 [4] of 66 ppm, a GR80 [5] of 66 ppm and a GR80 [6] of 5.2 gAi/ha. The GR80 [7] was 19 gAi/ha, the GR80 [8] was 4 gAi/ha and the GR80 [9] was 1 ppm. The GR80 [10] was 6 ppm, the GR80 [11] was 6 ppm and the GR20 [12] was 250 ppm. For the same molecule, the GR80 [13] was 8 gAi/ha, the GR80 [14] was 6 ppm and the GR80 [15] was 66 ppm. It also gave a GR80 [16] of 9 gAi/ha, a GR80 [17] of 6 ppm and a GR80 [18] of 10 gAi/ha. It also gave a GR80 [19] of 12 gAi/ha, a GR10 [20] of over 70 gAi/ha and a GR80 [21] of 6 ppm. The GR80 [22] was 6 ppm, the GR10 [23] was 8 gAi/ha and the GR80 [24] was 6 ppm. It also gave a GR80 [25] of 66 ppm, a GR80 [26] of 6 ppm and a GR10 [27] of 12 gAi/ha. For the same molecule, the GR20 [28] was 14 gAi/ha, the GR80 [29] was 5 gAi/ha and the GR80 [30] was 10 gAi/ha. The GR80 [31] was 4.4 gAi/ha, the GR80 [32] was 6 ppm and the GR80 [33] was 6 ppm.
